Assay [1] relates to A-375. Description: Inhibitory activity against human tumor cell line […] melanoma. Format: functional, cell-based. In a few lines: (§1)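 Fibrosarcoma HT-1080, colon HT-29, breast MCF-7 and melanoma A-375 adapted to complete RPMI 1640; seeded 2.5 × 10^4 cells/mL, preincubated 24 h, exposed to drug 144 h. MTT assay, formazan dissolved in DMSO, absorbance per well read; IC50 (M) taken as concentration giving 50% growth inhibition.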

The target in assay [2] is Nucleic Acid. The experiment in a line: Ki value was measured for the binding of compound to DNA in ETN. The class given is nucleic-acid assay, Bos taurus. In a few lines:
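UV-vis titration: DNA added to ligand at fixed concentration in 10 mM Tris, 2 mM EDTA, NaCl to ionic strength 0.15 M, pH 7.0, 25 °C. Bound/free ligand from absorbance at wavelength of largest change (isosbestic points present); intrinsic constant and site size fitted by least squares to the neighbour-exclusion equation.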

In assay [3] the test system is Nucleic Acid. Description: dichroism data for visible band in the compound to calf thymus DNA in ETN. Format: nucleic-acid assay. As to conditions: Bos taurus. In a few lines:
(§2)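 Dichroism in Tris-EDTA-NaCl buffer, ionic strength 0.1, pH 7.0, 25 °C. CD given as Δε from ellipticity, path length and molar concentration. Linear dichroism with DNA oriented in rotating quartz cell at 600-800 rpm, four accumulations; ligand orientation angle derived from ligand/DNA reduced LD ratio, taking bases at 90°.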

Assay [4] concerns HT-29. Description: Inhibitory activity against human tumor cell line HT-29. The class given is functional, cell-based. Put shortly:
as §1

The subject of assay [5] is HT-1080. The experiment in a line: Inhibitory activity against human tumor cell line HT1080. The class given is functional, cell-based. In a few lines: as §1
The subject of assay [6] is MCF7. The experiment in a line: Inhibitory activity against human tumor cell line MCF-7 breast adenocarcinoma. The class given is functional, cell-based. In a few lines:
as §1

Assay [7] relates to LoVo. The experiment in a line: (§3) Inhibitory activity against human colon adenocarcinoma cell line LoVo/Dx. Format: functional, cell-based. In a few lines: (§4)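 LoVo and doxorubicin-resistant LoVo/Dx grown in Ham's F12 with 10% FCS, glutamine, BME vitamins, HEPES, pen/strep; 37 °C, CO2, mycoplasma-checked by DAPI. Seeded 2.5 × 10^4 cells/mL, preincubated 24 h, then drug exposure 144 h. MTT read-out at 570 nm; IC50 (μg/mL) as concentration inhibiting growth by 50%, at least three runs averaged.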

Assay [8] relates to LoVo. Description: Inhibitory activity against human colon adenocarcinoma cell line LoVo. Format: functional, cell-based. In a few lines:
as §4

Assay [9] is described as follows: (§5) Resistance index as the ratio of IC50 value against LoVo/Dx to that of LoVo cell lines. Format: functional. In a few lines:
(§6)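 LoVo and LoVo/Dx, each seeded 2.5 × 10^4 cells/mL, preincubated 24 h, exposed to drug 144 h; MTT formazan read at 570 nm. Resistance index = IC50 in LoVo/Dx divided by IC50 in LoVo.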

Assay [10] relates to HT-29. Description: Inhibitory activity against human tumor cell line HT-29. The class given is functional, cell-based. Put shortly:
as §1

The test system of assay [11] is HT-1080. The experiment in a line: Inhibitory activity against human tumor cell line HT1080. Format: functional, cell-based. Put shortly:
as §1

Assay [12] relates to Nucleic Acid. Description: dichroism data for visible band in the compound to DNA in ETN. Format: nucleic-acid assay. Conditions: Bos taurus. In a few lines:
as §2

The test system of assay [13] is LoVo. The assay is described as §5. Format: functional, Homo sapiens. In a few lines: as §6
Assay [14] relates to HT-29. The assay is described as §3. Format: functional, cell-based. As to conditions: in the assay text read “HT-29” for “LoVo/Dx”.
The subject of assay [15] is HT-1080. Description: inhibit the cellular growth by 50% was determined against human tumor cell line HT1080. Format: functional, cell-based. In a few lines:
as §1

Structures are written as SMILES. A value given as a limit tells only on which side of the number the result lay.

This note sets out measurements from ChEMBL document CHEMBL1128703, “Chromophore-modified antitumor anthracenediones: synthesis, DNA binding, and cytotoxic activity of 1,4-bis[(aminoalkyl)amino]benzo[g]-phthalazine-5,10-diones” (J Med Chem, 1995).

One may read the IC50 as the midpoint of a concentration-inhibition curve. A higher IC50 goes with weaker potency in that assay. Consider `Cl.Nc1nnc(NCCNCCO)c2c1C(=O)c1ccccc1C2=O`, for which the IC50 in assay [1] is 0.47 nM; in assay [4], 5.2 nM; in [5], 8.3 nM; in [6], 47 nM. The same compound returned a Ki in [2] of 45000 M⁻¹. In [3], this compound came in with an LD of -0.13.
On to `OCCNCCNc1nnc(NCCNCCO)c2cc3ccccc3cc12`, for which the IC50 is above 260000 nM in assay [7] and above 8100 nM in assay [8].
With `COc1cccc2c1C(=O)c1c(O)c3c(c(O)c1C2=O)C[C@@](O)(C(=O)CO)C[C@@H]3O[C@H]1C[C@H](N)[C@H](O)[C@H](C)O1` [DOXORUBICIN], the IC50 is 6000 nM in assay [7] and 43 nM in assay [8]. Besides, the RI in assay [9] is listed as 139.5.
With `O=C1c2c(O)ccc(O)c2C(=O)c2c(NCCNCCO)ccc(NCCNCCO)c21` [MITOXANTRONE], the half-maximal inhibitory concentration (IC50) in assay [1] came to 26 nM; in [10], 17 nM; in assay [6], 20 nM; in [7], 530 nM; in assay [8], 9.7 nM; in assay [11] it was 66 nM. For the same compound, in assay [9], the RI is 54.6.
Take `CN(C)CCCNc1nnc(NCCCN(C)C)c2c1C(=O)c1ccccc1C2=O`: the 50% inhibitory concentration (IC50) in assay [7] was found to be 1000 nM; in [8], 49 nM. The RI in assay [9] turned out to be 20.4.
On to `O=C1c2ccccc2C(=O)c2c(NCCN3CCCCC3)nnc(NCCN3CCCCC3)c21`, for which the IC50 was determined as 1200 nM in assay [7] and 260 nM in assay [8]. Besides, the RI in assay [9] is recorded as 4.6.
In turn, `O=C1c2ccccc2C(=O)c2c(NCCNCCO)ccc(NCCNCCO)c21` [AMETANTRONE] showed a Ki in [2] of 340000 M⁻¹. Further, in [12], the LD was -0.13. Also, the concentration for half-maximal inhibition (IC50) in assay [7] is 92000 nM; in [8], 580 nM. The RI in [13] was determined as 158.6.
For `Cl.O=C1c2ccccc2C(=O)c2c(NCCCO)nnc(NCCCO)c21`, the 50% inhibitory concentration (IC50) was below 2000 nM in assay [7] and 76 nM in assay [8]. For the same compound, the RI in assay [9] is on record as below 26.
For `CN(C)CCNc1nnc(NCCN(C)C)c2c1C(=O)c1ccccc1C2=O.Cl`, the IC50 in assay [1] was 33 nM; in assay [10] it was 9.4 nM; in assay [6], 0.95 nM; in assay [7] it was 440 nM; in assay [8] it was 73 nM; in assay [11], 46 nM. Also, in assay [9], the RI is on record as 6.
Turning to `CN(C)CCNc1nnc(N)c2c1C(=O)c1ccccc1C2=O`, the IC50 in [14] amounted to 6.5 nM; in assay [15], 34 nM.
For `CCN(CC)CCNc1nnc(NCCN(CC)CC)c2c1C(=O)c1ccccc1C2=O`, the IC50 is 1700 nM in assay [7] and 180 nM in [8]. In addition, the RI in assay [9] worked out at 9.4.
As to `O=C1c2ccccc2C(=O)c2c(NCc3ccccc3)nnc(NCc3ccccc3)c21`, the half-maximal inhibitory concentration (IC50) in assay [7] came out at 1300 nM; in [8], 1400 nM. Further, in [9], the RI came out at 0.9.
For `OCCCNc1nnc(NCCCO)c2cc3ccccc3cc12`, in that order: 36000 nM, above 9600 nM and above 3.7.
In assay [2], `Cl.O=C1c2ccccc2C(=O)c2c(NCCNCCO)nnc(NCCNCCO)c21` displayed a Ki of 47000 M⁻¹. This compound registered an LD in assay [12] of -0.13. For the same compound, the IC50 in assay [10] is 410 nM; in assay [6], 720 nM; in [7] it was 39000 nM; in assay [8], 2700 nM; in assay [11], 1300 nM. For the same compound, the RI in assay [13] came out at 14.4.
